Assay results taken from article PMC9371723 (Proceedings of the National Academy of Sciences of the …, 2022).

How the values were obtained:
[1] = test system: YUC monooxygenase; settings: YUC monooxygenase inhibitors; cited from earlier work
[2] = test system: auxin-conjugating GH3s; settings: competitive inhibitor; cited from earlier work
[3] = test system: TAA1; settings: cited from earlier work
[4] = test system: AtGH3.11/JAR1; settings: cited from earlier work
[5] = target: AtTIR1–IAA7 peptide (Arabidopsis thaliana, UniProt Q570C0); assay: SPR analysis of auxin-induced TIR1-IAA7 degron peptide interaction; type: binding
[6] = target: AtAFB5–IAA7 (Arabidopsis thaliana, UniProt Q9LTX2); assay: SPR analysis of auxin-induced AFB5-IAA7 degron peptide interaction; type: binding
[7] = test system: Arabidopsis thaliana seedlings; assay: Primary and lateral root growth of Arabidopsis seedlings; type: in vivo; settings: IAA at 0.05 µM
Procedure, shortened: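 Primary root: seedlings grown vertically 6–8 d at 24 °C, continuous light, on GM plates with test compound (5 µM estradiol added for inducible lines); length recorded from photographs. Lateral root: seedlings grown vertically 6 d, moved to horizontal GM plates (2 g/L gellan gum) with chemicals for 2 d at 24 °C; lateral roots counted and primary root length measured.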

[8] = test system: Arabidopsis mutants tir1-1 afb2-1, axr1-3, sav3-2, yucQ; assay: Lateral root formation in auxin signaling and biosynthesis mutants; type: in vivo, Arabidopsis thaliana
Procedure, shortened: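 Signalling and biosynthesis mutant seedlings, 4 d old, incubated with test compound for 3 more days. sav3-2 co-treated with 1 µM yucasinDF; yucQ co-treated with 1 µM kynurenine. Read-out was lateral root formation.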

[9] = test system: AtGH3.3, IAA19, YUC6 expression; assay: qRT-PCR of auxin-related genes in Arabidopsis; type: in vivo; settings: after 60 min of treatment
Procedure, shortened: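 Seedlings from vertical GM plates moved to liquid GM for 24 h, then harvested at intervals (10–60 min) after test compound was added. SYBR qRT-PCR: 95 °C 20 s, then 40 cycles of 95 °C 3 s and 60 °C 30 s. ΔΔCt normalised to UBQ10; n = 4, Tukey HSD vs mock.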

[10] = test system: Rice (Oryza sativa cv. Nipponbare) seedlings; assay: Rice seedling primary root and mesocotyl assays; type: in vivo
Procedure, shortened: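 Rice cv. Nipponbare seeds sterilised 20 min in 6% hypochlorite, rinsed, then germinated 2 d in sterile water at 28 °C in the dark. Mesocotyl: seedlings submerged 5 d in water with chemicals. Root: seedlings grown on 0.6% water agar with chemicals (n = 11). Both at 25 °C, 18 h light/6 h dark.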

[11] = test system: Physcomitrium patens; assay: Moss GH3::GUS reporter line phenotype; type: in vivo; settings: 10 μM, 15 d
Procedure, shortened: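 P. patens GH3::GUS reporter colonies cultured 15 d on BCDATG medium (0.8% agar) with or without 10 µM test compound and 10 µM IAA. GUS visualised histochemically with X-Gluc; ectopic leafy-like primordia scored.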

[12] = test system: DII-VENUS fusion reporter protein; settings: IAA application; cited from earlier work
[13] = test system: endogenous IAA; settings: within 30 min; cited from earlier work

Chain of AtAFB5–IAA7 (Q9LTX2 whole entry, other chains not shown): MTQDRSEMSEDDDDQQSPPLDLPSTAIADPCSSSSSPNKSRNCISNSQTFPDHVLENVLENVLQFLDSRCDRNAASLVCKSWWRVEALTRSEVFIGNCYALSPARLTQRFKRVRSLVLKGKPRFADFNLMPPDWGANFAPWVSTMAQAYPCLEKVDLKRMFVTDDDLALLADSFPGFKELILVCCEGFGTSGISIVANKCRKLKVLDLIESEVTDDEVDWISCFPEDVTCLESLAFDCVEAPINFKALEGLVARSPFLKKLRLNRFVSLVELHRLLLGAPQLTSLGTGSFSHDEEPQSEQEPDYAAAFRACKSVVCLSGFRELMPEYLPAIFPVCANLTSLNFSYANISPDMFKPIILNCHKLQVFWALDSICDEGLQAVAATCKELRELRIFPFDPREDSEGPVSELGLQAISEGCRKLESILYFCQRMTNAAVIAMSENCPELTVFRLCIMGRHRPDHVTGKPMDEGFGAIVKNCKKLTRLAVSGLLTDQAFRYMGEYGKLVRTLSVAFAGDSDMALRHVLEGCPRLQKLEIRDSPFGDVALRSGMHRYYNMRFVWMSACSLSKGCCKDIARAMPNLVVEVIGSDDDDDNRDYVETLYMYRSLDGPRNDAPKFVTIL
Chain of AtAFB5–IAA7 (Q39255 whole entry partner, other chains not shown): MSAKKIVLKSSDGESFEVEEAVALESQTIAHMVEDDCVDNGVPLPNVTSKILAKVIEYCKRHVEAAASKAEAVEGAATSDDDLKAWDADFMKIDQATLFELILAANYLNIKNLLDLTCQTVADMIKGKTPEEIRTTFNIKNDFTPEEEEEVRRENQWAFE
Chain of AtTIR1–IAA7 peptide (Q570C0 whole entry, other chains not shown): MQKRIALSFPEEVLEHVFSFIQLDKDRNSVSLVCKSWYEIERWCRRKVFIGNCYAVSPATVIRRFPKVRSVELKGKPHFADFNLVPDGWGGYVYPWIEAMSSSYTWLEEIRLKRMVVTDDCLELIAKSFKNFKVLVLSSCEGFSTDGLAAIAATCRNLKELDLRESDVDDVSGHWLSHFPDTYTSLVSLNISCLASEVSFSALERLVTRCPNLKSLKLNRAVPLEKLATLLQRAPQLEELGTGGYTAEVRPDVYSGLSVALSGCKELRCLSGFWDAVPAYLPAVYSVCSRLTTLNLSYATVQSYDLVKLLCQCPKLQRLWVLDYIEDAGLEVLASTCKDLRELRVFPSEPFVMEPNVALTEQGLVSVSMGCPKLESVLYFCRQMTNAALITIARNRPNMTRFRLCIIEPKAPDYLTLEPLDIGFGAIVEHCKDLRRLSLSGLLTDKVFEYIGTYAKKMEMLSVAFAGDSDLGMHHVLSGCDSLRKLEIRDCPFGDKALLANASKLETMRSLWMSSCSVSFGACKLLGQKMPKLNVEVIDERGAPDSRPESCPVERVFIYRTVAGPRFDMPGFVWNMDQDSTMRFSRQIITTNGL
Chain of AtTIR1–IAA7 peptide (Q39255 whole entry partner, other chains not shown): as the sequence (Q39255 whole entry partner, other chains not shown) above

SMILES: OB(O)c1ccc(Oc2ccccc2)cc1 [PPBo]
- IAA production [1]: block IAA production

SMILES: Nc1ncnc2c1ncn2[C@@H]1O[C@H](COP(=O)(O)OCCc2c[nH]c3ccccc23)[C@@H](O)[C@H]1O [AEIP, Adenosine-5-[2-(1H-indol-3-yl)ethyl]phosphate]
- in vitro activity against auxin-conjugating GH3s [2]: micromolar range

SMILES: Nc1ccccc1C(=O)C[C@H](N)C(=O)O [L-kynurenine]
- inhibition of TAA1 [3]: competitively inhibit

SMILES: COCCC(=O)N1C[C@@H]2C[C@H](C1)c1ccc(NC(=O)c3ccc(-c4ccccc4)cc3)c(=O)n1C2 [jarin-1]
- inhibition of AtGH3.11/JAR1 [4]: selectively inhibits

SMILES: O=C(O)Cc1c[nH]c2ccccc12 [IAA, indole-3-acetic acid]
- effect on TIR1–IAA7 peptide association and dissociation [5]: promotes interaction
- effect on AFB5–IAA7 peptide association and dissociation [6]: promotes interaction
- lateral root formation in WT roots [7]: promoted lateral root formation
- lateral root formation in sav3-2 and yuc Q mutants ([8]; auxin biosynthesis mutants): induced by IAA to a similar extent as WT plants
- lateral root formation in tir1-1 afb2-1 and axr1-3 mutants ([8]; auxin signaling mutants): showed resistance
- expression of auxin biosynthesis gene YUC6 [9]: down-regulated
- mesocotyl elongation in rice ([10]; aerial part of rice seedlings): promoted mesocotyl elongation
- primary root elongation in rice ([10]; rice roots): suppressed primary root elongation
- ectopic formation of leafy-like primordia [11]: has not been induced
- time to decomposition of DII-VENUS after application [12]: ≤ 10 min

SMILES: S=c1nc(-c2ccc(Cl)cc2)[nH][nH]1 [yucasin]
- endogenous IAA level [13]: decreased the endogenous IAA to almost basal level
